How the values were obtained:
[1] = species: Rattus norvegicus; experiment: Compound was evaluated for its activity at solubilized receptor (CHAPS/salt-solubilized preparation) from rat frontal cortex; type: functional, organism-based; conditions: for IC50: Rattus norvegicus, Frontal cortex
[2] = species: Rattus norvegicus; experiment: Compound was evaluated for its activity at membrane-bound receptor (M+L+P fraction) from rat frontal cortex; type: functional, organism-based; conditions: for IC50: Rattus norvegicus, Frontal cortex
[3] = biological target: T1, Serotonin 1 (5-HT1) receptor (Rattus norvegicus, UniProt P28564+P30940+P19327+P28565); experiment: Compound was evaluated for binding activity against [3H]5-HT as radioligand for serotonin S1 receptor; type: protein assay
In short: (§1)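 Filtration binding technique applied to rat or guinea pig brain tissue. Tissues, buffers, radioligands and incubation conditions per earlier methods. Ki computed using radioligand KD values from the literature.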

[4] = Binding affinity for membrane-bound 5-HT-S2 receptor; set-up: species or system Rattus norvegicus
In short: (§2)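 Rat frontal cortex (M+L+P) fraction, diluted 1:100 w/v, in 50 mM Tris-HCl pH 7.7. Incubated 15 min at 37 °C with 1 nM [3H]-7-aminoketanserin (final) and unlabeled drug. Stopped by rapid GF/B filtration with two ice-cold buffer rinses, then scintillation counting. IC50 from two experiments in triplicate; Ki by Cheng-Prusoff.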

[5] = Half life time was determined; type: ADME
In short: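 Kinetics of [3H]-7-aminoketanserin at rat frontal cortex receptors, membrane-bound (M+L+P) or CHAPS/salt-solubilized. Association ran for 20 min. Dissociation was started by adding a 1000-fold excess of pipamperone and treated as first-order. Means ± SD of independent triplicate experiments.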

[6] = biological target: T2, Adrenergic receptor alpha-2 (Rattus norvegicus, UniProt P22086+P19328+P22909); experiment: Compound was evaluated for binding activity against [3H]clonidine as radioligand for alpha-2 adrenergic receptor; type: protein assay; in short: as §1
T2 sequence (P22086 whole entry): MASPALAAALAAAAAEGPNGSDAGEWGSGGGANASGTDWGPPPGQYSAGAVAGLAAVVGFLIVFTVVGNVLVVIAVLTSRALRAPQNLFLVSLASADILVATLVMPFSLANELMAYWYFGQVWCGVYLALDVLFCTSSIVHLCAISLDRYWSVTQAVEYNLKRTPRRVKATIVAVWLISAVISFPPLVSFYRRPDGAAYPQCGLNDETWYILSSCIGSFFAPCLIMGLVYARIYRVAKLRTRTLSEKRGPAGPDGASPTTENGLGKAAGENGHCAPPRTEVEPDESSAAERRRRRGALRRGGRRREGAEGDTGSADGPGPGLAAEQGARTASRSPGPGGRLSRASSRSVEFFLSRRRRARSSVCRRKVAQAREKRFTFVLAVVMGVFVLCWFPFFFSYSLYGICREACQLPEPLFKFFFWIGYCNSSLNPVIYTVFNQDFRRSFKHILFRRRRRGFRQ
T2 sequence (P19328 whole entry): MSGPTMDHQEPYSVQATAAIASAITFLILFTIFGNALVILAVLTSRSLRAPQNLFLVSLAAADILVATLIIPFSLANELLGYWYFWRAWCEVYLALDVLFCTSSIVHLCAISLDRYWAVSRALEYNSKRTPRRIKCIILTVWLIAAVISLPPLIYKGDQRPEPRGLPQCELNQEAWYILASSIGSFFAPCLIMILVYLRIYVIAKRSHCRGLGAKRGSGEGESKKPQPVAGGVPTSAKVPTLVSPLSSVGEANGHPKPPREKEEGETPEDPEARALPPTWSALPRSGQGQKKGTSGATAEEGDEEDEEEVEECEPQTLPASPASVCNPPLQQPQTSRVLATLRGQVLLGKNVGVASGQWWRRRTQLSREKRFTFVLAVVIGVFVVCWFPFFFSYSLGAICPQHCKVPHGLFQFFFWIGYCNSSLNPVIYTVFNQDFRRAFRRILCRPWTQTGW
T2 sequence (P22909 whole entry): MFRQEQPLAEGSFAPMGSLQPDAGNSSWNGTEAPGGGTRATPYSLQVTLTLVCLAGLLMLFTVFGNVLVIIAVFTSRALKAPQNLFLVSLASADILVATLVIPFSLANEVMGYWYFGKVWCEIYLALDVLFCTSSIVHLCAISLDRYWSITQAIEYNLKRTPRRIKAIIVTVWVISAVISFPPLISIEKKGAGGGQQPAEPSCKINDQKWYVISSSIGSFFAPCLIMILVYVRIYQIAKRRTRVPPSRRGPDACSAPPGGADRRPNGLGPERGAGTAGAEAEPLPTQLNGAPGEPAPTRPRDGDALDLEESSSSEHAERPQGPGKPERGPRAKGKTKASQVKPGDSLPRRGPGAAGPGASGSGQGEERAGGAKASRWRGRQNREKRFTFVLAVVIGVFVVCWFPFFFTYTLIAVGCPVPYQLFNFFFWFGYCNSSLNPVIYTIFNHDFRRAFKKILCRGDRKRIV

[7] = biological target: T3, Adrenergic receptor alpha-1 (Rattus norvegicus, UniProt P15823+P23944+P43140); experiment: Compound was evaluated for binding activity against [3H]-WB- 4101 as radioligand for alpha-1 adrenergic receptor; type: protein assay; in short: as §1
T3 sequence (P15823 whole entry): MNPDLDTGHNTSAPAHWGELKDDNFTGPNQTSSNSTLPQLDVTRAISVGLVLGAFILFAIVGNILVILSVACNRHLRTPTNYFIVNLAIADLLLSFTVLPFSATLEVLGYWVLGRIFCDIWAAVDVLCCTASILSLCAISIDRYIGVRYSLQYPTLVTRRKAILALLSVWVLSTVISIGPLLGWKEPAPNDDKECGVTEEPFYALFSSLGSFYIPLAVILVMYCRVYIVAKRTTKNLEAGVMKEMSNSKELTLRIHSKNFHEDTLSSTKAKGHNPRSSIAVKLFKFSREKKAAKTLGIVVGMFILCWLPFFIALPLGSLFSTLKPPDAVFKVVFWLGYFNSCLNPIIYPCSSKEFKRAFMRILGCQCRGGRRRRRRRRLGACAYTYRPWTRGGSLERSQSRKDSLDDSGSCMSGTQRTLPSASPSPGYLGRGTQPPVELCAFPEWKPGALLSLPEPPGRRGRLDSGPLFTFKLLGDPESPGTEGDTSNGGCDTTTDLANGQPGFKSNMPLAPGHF
T3 sequence (P23944 whole entry): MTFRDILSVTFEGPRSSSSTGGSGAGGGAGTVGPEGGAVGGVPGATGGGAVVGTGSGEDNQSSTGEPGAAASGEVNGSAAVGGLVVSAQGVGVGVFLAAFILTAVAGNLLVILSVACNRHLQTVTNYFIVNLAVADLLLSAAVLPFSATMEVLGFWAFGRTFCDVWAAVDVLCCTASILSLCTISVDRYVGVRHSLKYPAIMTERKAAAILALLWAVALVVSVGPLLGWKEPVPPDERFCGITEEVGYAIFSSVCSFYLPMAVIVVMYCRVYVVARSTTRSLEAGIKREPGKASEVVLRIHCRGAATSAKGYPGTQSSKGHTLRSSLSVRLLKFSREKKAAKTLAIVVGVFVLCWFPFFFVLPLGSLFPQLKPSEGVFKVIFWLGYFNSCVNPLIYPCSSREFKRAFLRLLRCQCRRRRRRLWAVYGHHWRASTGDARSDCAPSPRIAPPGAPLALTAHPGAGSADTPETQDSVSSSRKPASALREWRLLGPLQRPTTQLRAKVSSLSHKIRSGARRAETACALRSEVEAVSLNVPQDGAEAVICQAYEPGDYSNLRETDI
T3 sequence (P43140 whole entry): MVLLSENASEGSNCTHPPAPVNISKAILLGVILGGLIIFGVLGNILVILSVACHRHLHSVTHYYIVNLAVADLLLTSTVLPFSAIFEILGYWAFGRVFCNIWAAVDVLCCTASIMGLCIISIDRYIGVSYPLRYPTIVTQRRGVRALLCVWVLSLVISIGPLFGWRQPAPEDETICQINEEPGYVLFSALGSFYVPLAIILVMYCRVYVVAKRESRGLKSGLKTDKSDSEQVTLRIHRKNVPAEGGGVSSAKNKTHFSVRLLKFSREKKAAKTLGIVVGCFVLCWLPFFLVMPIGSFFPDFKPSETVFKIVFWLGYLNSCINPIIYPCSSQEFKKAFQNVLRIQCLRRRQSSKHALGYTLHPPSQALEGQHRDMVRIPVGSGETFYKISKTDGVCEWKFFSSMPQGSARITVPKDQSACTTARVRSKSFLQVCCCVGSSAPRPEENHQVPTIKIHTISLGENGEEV

[8] = Compound was evaluated at solubilized receptor (CHAPS/salt-solubilized preparation) from rat frontal cortex; type: tissue-based
In short: (§3)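 Rat frontal cortex microsomal fraction solubilized for 12 min at 4 °C in CHAPS/NaCl medium (13.6 mM CHAPS, 2.8 M NaCl, pH 7.2), centrifuged at 180000 g, and supernatant diluted to 1:16 w/v. Incubated 15 min at 30 °C with 2 nM [3H]-7-aminoketanserin (final) and drug. Free ligand removed by charcoal/BSA, supernatant counted. IC50 from two triplicate experiments; Ki by Cheng-Prusoff.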

[9] = biological target: Serotonin 2 (5-HT2) receptor (Rattus norvegicus, UniProt P30994+P08909+P14842); experiment: Evaluated for binding activity against [3H]ketanserin as radioligand for 5-hydroxytryptamine 2 receptor; type: protein assay; in short: as §1
[10] = biological target: D(2) dopamine receptor (Rattus norvegicus, UniProt P61169); experiment: Compound was evaluated for binding activity against [3H]haloperidol as radioligand for Dopamine receptor D2; in short: as §1
[11] = Binding affinity for detergent solubilized 5-HT-S2 receptor; set-up: species or system Rattus norvegicus; in short: as §3
[12] = Compound was evaluated at membrane-bound receptor (M+L+P fraction) from rat frontal cortex; type: tissue-based; in short: as §2
[13] = species: Rattus norvegicus; experiment: (§4) Number of binding sites of the receptor was determined
In short: (§5)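 Saturation binding of [3H]-7-aminoketanserin to rat frontal cortex (M+L+P) fraction (three experiments) or solubilized preparation (two experiments), each in triplicate. Specific binding is total minus binding with a 1000-fold methysergide excess. Bmax and KD taken from computer-fitted Scatchard plots.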

[14] = biological target: T1, Serotonin 1 (5-HT1) receptor; experiment: Compound was evaluated for binding activity against [3H]-5-HT as radioligand for serotonin S1 receptor; type: protein assay; in short: as §1
[15] = species: Rattus norvegicus; experiment: as §4; in short: as §5; remark: listed apart in the source
[16] = biological target: Muscarinic acetylcholine receptor; experiment: Compound was evaluated for binding activity against [3H]dexetimide as radioligand for muscarinic-acetylcholine receptor; type: protein assay; in short: as §1
[17] = biological target: Histamine H1 receptor (Rattus norvegicus, UniProt P31390); experiment: Compound was evaluated for binding activity against [3H]pyrilamine as radioligand for Histamine H1 receptor; in short: as §1
[18] = biological target: Adrenergic receptor beta (Rattus norvegicus, UniProt P18090+P10608+P26255); experiment: Compound was evaluated for binding activity against [3H]dihydroalprenolol as radioligand for beta adrenergic receptor; type: protein assay; in short: as §1

Histamine H1 receptor, sequence (P31390 whole entry): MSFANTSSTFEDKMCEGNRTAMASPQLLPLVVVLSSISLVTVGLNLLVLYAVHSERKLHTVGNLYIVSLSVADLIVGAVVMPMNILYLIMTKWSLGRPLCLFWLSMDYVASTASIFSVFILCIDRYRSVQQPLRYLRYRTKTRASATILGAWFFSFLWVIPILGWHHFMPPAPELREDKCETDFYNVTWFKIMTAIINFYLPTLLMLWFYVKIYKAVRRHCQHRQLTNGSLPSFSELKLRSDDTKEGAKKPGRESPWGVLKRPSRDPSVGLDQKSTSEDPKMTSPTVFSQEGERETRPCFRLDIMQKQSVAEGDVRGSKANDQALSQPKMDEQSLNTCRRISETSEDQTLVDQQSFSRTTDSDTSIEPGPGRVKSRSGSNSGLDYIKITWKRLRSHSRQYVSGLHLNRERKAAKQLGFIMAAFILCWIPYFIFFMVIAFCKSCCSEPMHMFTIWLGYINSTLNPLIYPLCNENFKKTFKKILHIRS
D(2) dopamine receptor, sequence (P61169 whole entry): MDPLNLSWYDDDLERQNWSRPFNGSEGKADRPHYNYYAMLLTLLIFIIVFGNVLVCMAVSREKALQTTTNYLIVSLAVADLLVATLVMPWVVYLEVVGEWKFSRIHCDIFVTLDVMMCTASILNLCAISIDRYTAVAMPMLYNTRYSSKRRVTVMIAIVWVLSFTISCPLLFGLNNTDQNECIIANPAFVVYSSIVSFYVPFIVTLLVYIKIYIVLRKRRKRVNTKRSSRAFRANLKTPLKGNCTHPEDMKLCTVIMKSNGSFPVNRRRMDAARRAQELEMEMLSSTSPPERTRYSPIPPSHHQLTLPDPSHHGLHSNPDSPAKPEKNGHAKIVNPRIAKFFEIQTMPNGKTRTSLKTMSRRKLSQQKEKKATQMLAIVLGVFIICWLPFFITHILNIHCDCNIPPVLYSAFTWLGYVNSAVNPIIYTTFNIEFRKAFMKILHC

COc1cccc(OC)c1OCCNCC1COc2ccccc2O1 (stereo not drawn)
Ki [1]: 3880 nM
IC50 [1]: 7760 nM
Ki [2]: 697 nM
IC50 [2]: 2690 nM

Nc1ccc2c(=O)n(CCN3CCC(C(=O)c4ccc(F)cc4)CC3)c(=O)[nH]c2c1
Ki [3]: 4.416 µM
Kd [4]: 0.35 nM
T1/2 [5]: 12.4 min
half-life [5]: 7.8 min
-Log IC50 [6]: < 6
-Log IC50 [7]: 7.82
Ki [7]: 5.49 nM
-Log IC50 [8]: 8.35
Ki [8]: 2.23 nM
-Log IC50 [9]: 9.25
Ki [9]: 0.17 nM
IC50 [10]: 417 nM
Ki [10]: 164 nM
Kd [11]: 2.03 nM
-Log IC50 [12]: 8.86
Ki [12]: 0.36 nM
Bmax [13]: 4.18 fmol/mg
-Log IC50 [14]: 5.25
Bmax [15]: 37 fmol/mg
-Log IC50 [16]: < 6
IC50 [17]: 2.24 nM
Ki [17]: 1.22 nM
-Log IC50 [18]: < 6

CN(C)CCc1c[nH]c2ccc(O)cc12 [BUFOTENINE]
Ki [1]: 6300 nM
IC50 [1]: 12600 nM
Ki [2]: 341 nM
IC50 [2]: 1320 nM

O=c1[nH]c2ccccc2n1CCCN1CCC(n2c(=O)[nH]c3cc(Cl)ccc32)CC1 [DOMPERIDONE]
Ki [1]: 998 nM
IC50 [1]: 2000 nM
Ki [2]: 152 nM
IC50 [2]: 589 nM

O=C(c1ccc(F)cc1)C1CCN(CCn2c(=O)[nH]c3ccccc3c2=O)CC1 [KETANSERIN]
Ki [1]: 3.97 nM
IC50 [1]: 7.94 nM
Ki [2]: 0.68 nM
IC50 [2]: 2.63 nM

CN1CCN2c3ccccc3Cc3ccccc3C2C1 (stereo not drawn) [MIANSERIN]
Ki [1]: 13.5 nM
IC50 [1]: 26.9 nM
Ki [2]: 3.04 nM
IC50 [2]: 11.7 nM
